The target in assay [1] is T1, GIVA cPLA2 (Homo sapiens, UniProt P47712).
T1 sequence (P47712 1-749): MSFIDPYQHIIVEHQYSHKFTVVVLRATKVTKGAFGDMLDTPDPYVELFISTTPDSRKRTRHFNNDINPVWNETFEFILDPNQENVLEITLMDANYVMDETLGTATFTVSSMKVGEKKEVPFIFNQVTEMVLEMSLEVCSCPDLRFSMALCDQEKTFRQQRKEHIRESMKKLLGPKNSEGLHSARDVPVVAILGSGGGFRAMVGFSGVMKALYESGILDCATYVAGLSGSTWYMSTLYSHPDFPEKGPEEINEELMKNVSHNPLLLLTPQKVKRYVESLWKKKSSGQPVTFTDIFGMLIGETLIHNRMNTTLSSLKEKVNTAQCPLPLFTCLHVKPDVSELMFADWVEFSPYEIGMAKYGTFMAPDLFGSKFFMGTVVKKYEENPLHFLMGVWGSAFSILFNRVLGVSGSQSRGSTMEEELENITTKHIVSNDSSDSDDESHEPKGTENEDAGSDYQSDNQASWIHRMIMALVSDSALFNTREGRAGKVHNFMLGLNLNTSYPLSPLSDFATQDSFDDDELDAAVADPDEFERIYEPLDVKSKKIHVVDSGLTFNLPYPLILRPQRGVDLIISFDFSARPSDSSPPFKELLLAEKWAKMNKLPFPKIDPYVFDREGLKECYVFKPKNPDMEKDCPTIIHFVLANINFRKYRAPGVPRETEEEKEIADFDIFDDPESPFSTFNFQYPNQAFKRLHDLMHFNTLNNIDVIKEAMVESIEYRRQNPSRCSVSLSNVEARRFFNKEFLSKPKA
The conditions noted are these: reference 2-oxoamide inhibitors; ref [15]; cited from earlier work.

Another assay addresses T2, GVIA iPLA2 (Homo sapiens, UniProt O60733).
T2 sequence (O60733 1-806): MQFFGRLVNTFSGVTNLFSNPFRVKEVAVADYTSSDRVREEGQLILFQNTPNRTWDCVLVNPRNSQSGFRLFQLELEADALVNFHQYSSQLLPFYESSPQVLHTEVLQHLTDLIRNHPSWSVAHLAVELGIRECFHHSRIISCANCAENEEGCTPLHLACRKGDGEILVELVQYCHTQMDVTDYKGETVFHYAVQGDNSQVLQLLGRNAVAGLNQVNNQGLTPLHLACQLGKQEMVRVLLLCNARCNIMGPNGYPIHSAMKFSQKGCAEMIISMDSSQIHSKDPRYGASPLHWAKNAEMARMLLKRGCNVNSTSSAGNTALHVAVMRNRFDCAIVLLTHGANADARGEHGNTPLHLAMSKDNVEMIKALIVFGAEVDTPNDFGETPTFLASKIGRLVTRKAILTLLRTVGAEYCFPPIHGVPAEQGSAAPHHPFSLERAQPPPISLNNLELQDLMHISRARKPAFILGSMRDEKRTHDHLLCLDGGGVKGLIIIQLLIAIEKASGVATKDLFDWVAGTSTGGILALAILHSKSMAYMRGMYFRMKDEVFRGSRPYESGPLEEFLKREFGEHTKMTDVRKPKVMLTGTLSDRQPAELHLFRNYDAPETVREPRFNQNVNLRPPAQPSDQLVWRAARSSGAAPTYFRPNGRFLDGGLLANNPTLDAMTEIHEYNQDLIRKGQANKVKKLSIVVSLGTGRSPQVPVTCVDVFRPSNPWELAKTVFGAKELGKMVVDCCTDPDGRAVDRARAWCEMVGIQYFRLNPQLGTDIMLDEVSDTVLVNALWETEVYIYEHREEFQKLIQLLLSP
The conditions noted are these: reference 2-oxoamide inhibitors; ref [15]; cited from earlier work.

Assay [2] deals with T1, GIVA cPLA2. The assay is described as follows: In vitro GIVA cPLA2 inhibition, mixed micellar modified Dole assay. It is filed as biochemical. The conditions noted are these: mole fraction of inhibitor in total substrate interface required to inhibit the enzyme by 50%; mixed micelles.
Another assay relates to RAW 264.7 macrophages. The assay is classed as cell-based. The conditions noted are these: Mus musculus; for IC50: RAW264.7, read-out: IC50 for the inhibition of arachidonic acid release, RAW 264.7 cells stimulated with Kdo2-Lipid A, concentration for half maximal inhibition of the maximum inhibition observed; for inhibition at 25 µM: RAW264.7, read-out: AA Release Inhibition (%). A digest of the protocol: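 Mouse RAW 264.7 macrophages were grown in DMEM with 10% FBS, 2 mM glutamine, penicillin/streptomycin and non-essential amino acids at 37 °C in 5% CO2. Cells were seeded at 2 × 10^6 per well and left to adhere overnight. Test compound (25 μM) was added 30 min before Kdo2-Lipid A, and supernatants were collected 1 h later. AA was extracted, quantified by HPLC-MS and normalized to cell number by DNA quantitation.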

“And” between values parts separate entries of the source, which are not always exact repeats. Identical values can stand only once. Like-named read-outs stand apart in the source and are kept apart here. Marks after values point to notes of the source that are not given here.

With `CCCCCCCCCCCCCCC(=O)C(=O)NCCCC(=O)CO` [AX006], the “GIVA cPLA2 XI(50)” value at GIVA cPLA2 [1] was 0.024 mole fraction and 0.024 ± 0.015 ^b mole fraction.
In the case of `CCCCCCCCCCCCCCC(=O)C(=O)NCCCC(=O)COCC` [AX048], the “GVIA iPLA2 XI(50)” value on GVIA iPLA2 was 0.027 ± 0.009 ^b mole fraction. For the same molecule, at GIVA cPLA2 [1], the “GIVA cPLA2 XI(50)” value is listed as 0.022 ± 0.009 ^b mole fraction.
For the molecule `CCCCCCCCCCCCCCC(=O)C(=O)N[C@@H](CCCC)C(=O)NCC(=O)OC` [Compound 4a, (S)-Methyl 2-(2-(2-oxohexadecanamido)hexanamido)acetate], the “GIVA cPLA2 XI(50)” value on GIVA cPLA2 [2] is recorded as 0.021 ± 0.009 mole fraction.
Regarding `CCCCCCCCCCCCCCC(=O)C(=O)N[C@H](C(=O)NCC(=O)OC(C)(C)C)C(C)C` [Compound 8b, (S)-tert-Butyl 2-(3-methyl-2-(2-oxohexadecanamido)butanamido)acetate], the “GIVA cPLA2 XI(50)” value at GIVA cPLA2 [2] stood at 0.028 ± 0.015 mole fraction.
Still for that read-out and setting: as for `CCCCCCCCCCCCCCC(=O)C(=O)N[C@@H](CCCC)C(=O)NCC(=O)O` [Compound 9a, (S)-2-(2-(2-Oxohexadecanamido)hexanamido)acetic acid], the figure is 0.035 ± 0.014 mole fraction; as for `CCCCCCCCCCCCCCC(=O)C(=O)N[C@H](C(=O)NCC(=O)O)C(C)C` [Compound 9b, (S)-2-(3-Methyl-2-(2-oxohexadecanamido)butanamido)acetic acid], 0.061 ± 0.017 mole fraction.
In the case of `CCCCCCCCCCCCCCC(=O)C(=O)N[C@@H](CCCC)COCC(=O)O` [Compound 18, (S)-2-(2-(2-oxohexadecanamido)hexyloxy)acetic acid], the “GIVA cPLA2 XI(50)” value on GIVA cPLA2 [2] was 0.017 mole fraction and 0.017 ± 0.002 mole fraction. The IC50 with RAW 264.7 macrophages is ~2 µM.
In the case of `CCCCCCCCCCCCCCC(=O)C(=O)NCCCC(=O)O` [Compound 19], in the assay with RAW 264.7 macrophages, the inhibition at 25 µM was 52 ± 5% and the concentration for half-maximal inhibition (IC50) is ~25 µM.
`CCCCCCCCCCC(=O)C(=O)N[C@@H](CCCC)CCC(=O)O` [Compound 20]: in the assay on RAW 264.7 macrophages, the inhibition at 25 µM turned out to be 56 ± 6% and the IC50 worked out at 10 µM.
In the case of `CCCCCCCCCCC(=O)C(=O)N[C@@H](CCCC)C(=O)O` [Compound 21], the inhibition at 25 µM in the assay on RAW 264.7 macrophages is 27 ± 6%.
On the same count and under the same terms, then `CCCCCCCCCCCCCCC(=O)C(=O)N[C@H](CCC(=O)O)CC(C)C` [Compound 25], with 62 ± 5%; and `CCCCCCCCCCCCCCC(=O)C(=O)N[C@@H](CCCC)CCC(=O)O` [Compound 26], with 79 ± 0.5%; and `CCCCCCCCCCCCCCC(=O)C(=O)N[C@H](/C=C/C=C/C(=O)O)CCCC` [Compound 28], with 6 ± 10%.
Turning to `CCCCCCCCCCCCCCC(=O)C(=O)N[C@H](/C=C/C(=O)O)CCCC` [Compound 30], in the assay with RAW 264.7 macrophages, the inhibition at 25 µM worked out at 74 ± 8% and the IC50 is ~25 µM.
As for `CCCCCCCCCCCCCCC(=O)C(=O)N[C@H](/C=C/C(=O)OCC)CCCC` [Compound 33], in the assay on RAW 264.7 macrophages, the inhibition at 25 µM is 16 ± 6%.
Same read-out and setting: then `CCCCCCCCCCCCCCC(=O)C(=O)NCCCCC(=O)OC(C)(C)C` [Compound 34], with 11 ± 6%.
Regarding `CCCCCCCCCCCCCCC(=O)C(=O)N[C@@H](CCCC)CCCC(=O)O` [Compound 35], in the assay on RAW 264.7 macrophages, the inhibition at 25 µM worked out at 59 ± 4% and the IC50 was 7 µM.
Take `CCCCCCCCCCCCCCC(=O)C(=O)NCC(=O)OC` [Compound 37]: the inhibition at 25 µM in the assay on RAW 264.7 macrophages was found to be 30 ± 2%.

The record behind these values is publication PMC2695835 (Bioorganic & medicinal chemistry, 2009).
